From ChEMBL document CHEMBL4196015, “Synthesis of coumarin-theophylline hybrids as a new class of anti-tubercular and anti-microbial agents” (2018) come the findings set out here.

In brackets after ≈: the same amount, converted by molar mass.

In one assay the test system is Staphylococcus aureus. The experiment in a line: Antibacterial activity against Staphylococcus aureus after 24 hrs by broth microdilution method. It is filed as functional. The method in brief: (§1)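 Broth microdilution, 96-well. Inoculum from 24 h broth cultures adjusted to 0.5 McFarland. Compounds dissolved in DMSO at 1 mg/mL (stock), two-fold serial dilutions in tryptone broth (1000 to 3.9 μg/mL). Positive controls: tetracyclin for bacteria, nystatin for fungi. Incubated 37 °C, 24 h. Then 0.01% aqueous resazurin added for viability. MIC = lowest concentration inhibiting growth.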
In general terms: Broth dilution looks for growth in wells or tubes with falling amounts of substance.

The subject of a further assay is Escherichia coli. The experiment in a line: Antibacterial activity against Escherichia coli after 24 hrs by broth microdilution method. In kind it is functional. The method in brief: as §1
In the next assay the test system is Salmonella typhi. The experiment in a line: Antibacterial activity against Salmonella typhi after 24 hrs by broth microdilution method. It is filed as functional, Salmonella enterica subsp. enterica serovar Typhi. Conditions: Salmonella enterica. The method in brief:
as §1

Assay [1] relates to Mycobacterium tuberculosis. The experiment in a line: Antitubercular activity against Mycobacterium tuberculosis H37Rv ATCC 27294 at 7.8 ug/ml after 5 days by microplate alamar blue assay. It is filed as functional. The method in brief: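 Single-concentration primary screen at 7.8 µg/mL against M. tuberculosis H37Rv (ATCC-27294) by MABA, read as percent inhibition. Run in Middlebrook 7H9 broth, with BACTEC 12B medium also cited, at 37 °C for 5 days. Then 1:1 Alamar Blue/10% Tween 80 added and incubated 24 h. Colour read: blue = inhibition, pink = growth.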
(In general: Resazurin is reduced to fluorescent resorufin, in cell work by metabolically active cells.)

The subject of the next assay is Candida albicans. The experiment in a line: Antifungal activity against Candida albicans after 24 hrs by broth microdilution method. In kind it is functional. The method in brief:
as §1

For assay [2], the system named is Mycobacterium tuberculosis. The experiment in a line: Antitubercular activity against Mycobacterium tuberculosis H37Rv ATCC 27294 after 5 days by microplate alamar blue assay. It is filed as functional. Conditions: H37Rv ATCC 27294, 120 h. The method in brief:
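Retest of compounds above 90% inhibition in the primary screen. Two-fold serial dilution on plate in Middlebrook 7H9 broth, in triplicate. Isoniazid as positive control. Plates sealed, 37 °C for 5 days. Then 1:1 Alamar Blue/10% Tween 80 added, 24 h more. Blue = inhibition, pink = growth. MIC taken as lowest inhibiting concentration.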

For the molecule `CN(C)[C@@H]1C(O)=C(C(N)=O)C(=O)[C@@]2(O)C(O)=C3C(=O)c4c(O)cccc4[C@@](C)(O)[C@H]3C[C@@H]12` [TETRACYCLINE], the MIC in the assay with Staphylococcus aureus, in the assay on Escherichia coli and in the assay with Salmonella typhi was 3.9 µg/mL (≈ 8.78 µM) each time.

In turn, `Cn1c(=O)c2ncn(Cc3cc(=O)oc4ccc(Cl)cc34)c2n(C)c1=O` registered an Activity in assay [1] of 92%. The MIC (commonly the smallest concentration in the dilution series that meets the test's criterion for growth inhibition) amounted to 31.3 µg/mL (≈ 84 µM) in the assay with Staphylococcus aureus; 31.3 µg/mL (≈ 84 µM) in the assay with Escherichia coli; 62.5 µg/mL (≈ 168 µM) with Salmonella typhi; 125 µg/mL (≈ 335 µM) in the assay with Candida albicans; 3.9 µg/mL (≈ 10.5 µM) in assay [2].

`Cn1c(=O)c2ncn(Cc3cc(=O)oc4c3ccc3ccccc34)c2n(C)c1=O` yielded an Activity in assay [1] of 16%. The MIC was 15.6 µg/mL (≈ 40.2 µM) against Staphylococcus aureus, 15.6 µg/mL (≈ 40.2 µM) against Escherichia coli, 62.5 µg/mL (≈ 161 µM) against Salmonella typhi and 62.5 µg/mL (≈ 161 µM) against Candida albicans.

In the case of `Cc1cc(C)c2c(Cn3cnc4c(=O)n(C)c(=O)n(C)c43)cc(=O)oc2c1`, the Activity in assay [1] is recorded as 94%. The minimal inhibitory concentration (MIC) stood at 15.6 µg/mL (≈ 42.6 µM) with Staphylococcus aureus; 125 µg/mL (≈ 341 µM) against Escherichia coli; 250 µg/mL (≈ 682 µM) with Salmonella typhi; 250 µg/mL (≈ 682 µM) with Candida albicans; 0.97 µg/mL (≈ 2.65 µM) in assay [2].

The molecule `Cn1c(=O)c2ncn(Cc3cc(=O)oc4ccc(Br)cc34)c2n(C)c1=O` returned an Activity in assay [1] of 92%. The MIC with Staphylococcus aureus is 15.6 µg/mL (≈ 37.4 µM); against Escherichia coli, 31.3 µg/mL (≈ 75 µM); in the assay with Salmonella typhi it was 31.3 µg/mL (≈ 75 µM); with Candida albicans it was 125 µg/mL (≈ 300 µM); in assay [2], 3.9 µg/mL (≈ 9.35 µM).

The molecule `Cn1c(=O)c2ncn(Cc3cc(=O)oc4ccc(C(C)(C)C)cc34)c2n(C)c1=O` came in with an Activity in assay [1] of 96%. Also, the MIC in the assay on Staphylococcus aureus is 7.8 µg/mL (≈ 19.8 µM); against Escherichia coli it was 3.9 µg/mL (≈ 9.89 µM); in the assay on Salmonella typhi it was 7.8 µg/mL (≈ 19.8 µM); against Candida albicans it was 62.5 µg/mL (≈ 158 µM); in assay [2] it was 0.48 µg/mL (≈ 1.22 µM).

With `Cn1c(=O)c2ncn(Cc3cc(=O)oc4ccc5ccccc5c34)c2n(C)c1=O`, in assay [1], the Activity was 92%. Besides, the MIC against Staphylococcus aureus worked out at 7.8 µg/mL (≈ 20.1 µM); with Escherichia coli, 7.8 µg/mL (≈ 20.1 µM); against Salmonella typhi, 15.6 µg/mL (≈ 40.2 µM); against Candida albicans, 62.5 µg/mL (≈ 161 µM); in assay [2], 1.95 µg/mL (≈ 5.02 µM).

`Cc1ccc2c(Cn3cnc4c(=O)n(C)c(=O)n(C)c43)cc(=O)oc2c1` came in with an Activity in assay [1] of 92%. The MIC against Staphylococcus aureus stood at 62.5 µg/mL (≈ 177 µM); in the assay on Escherichia coli, 31.3 µg/mL (≈ 88.8 µM); against Salmonella typhi it was 125 µg/mL (≈ 355 µM); in the assay with Candida albicans it was 31.3 µg/mL (≈ 88.8 µM); in assay [2], 1.95 µg/mL (≈ 5.53 µM).

With `C[C@@H]1[C@H](O)[C@@H](C)/C=C/C=C/C=C/C=C/C=C/C=C/C=C/[C@H](O[C@@H]2O[C@H](C)[C@@H](O)[C@H](N)[C@@H]2O)C[C@@H]2O[C@](O)(C[C@@H](O)C[C@@H](O)[C@H](O)CC[C@@H](O)C[C@@H](O)CC(=O)O[C@H]1C)C[C@H](O)[C@H]2C(=O)O` [AMPHOTERICIN B], the MIC against Candida albicans was found to be 0.97 µg/mL (≈ 1.05 µM).

Regarding `NNC(=O)c1ccncc1` [ISONIAZID], the Activity in assay [1] was determined as 100%. Further, the minimum inhibitory concentration (MIC) in assay [2] is 0.06 µg/mL (≈ 0.438 µM).

The molecule `COc1ccc2oc(=O)cc(Cn3cnc4c(=O)n(C)c(=O)n(C)c43)c2c1` returned an Activity in assay [1] of 56%. In addition, the minimal inhibitory concentration (MIC) against Staphylococcus aureus was 7.8 µg/mL (≈ 21.2 µM); with Escherichia coli, 7.8 µg/mL (≈ 21.2 µM); against Salmonella typhi, 7.8 µg/mL (≈ 21.2 µM); with Candida albicans it was 31.3 µg/mL (≈ 85 µM).

In turn, `Cc1ccc2oc(=O)cc(Cn3cnc4c(=O)n(C)c(=O)n(C)c43)c2c1` came in with an Activity in assay [1] of 96%. The MIC with Staphylococcus aureus was 3.9 µg/mL (≈ 11.1 µM); in the assay on Escherichia coli it was 3.9 µg/mL (≈ 11.1 µM); against Salmonella typhi it was 7.8 µg/mL (≈ 22.1 µM); with Candida albicans it was 31.3 µg/mL (≈ 88.8 µM); in assay [2] it was 0.12 µg/mL (≈ 0.341 µM).

`Cn1c(=O)c2ncn(Cc3cc(=O)oc4cc(O)ccc34)c2n(C)c1=O` gave an Activity in assay [1] of 15%. Moreover, the MIC against Staphylococcus aureus is 15.6 µg/mL (≈ 44 µM); against Escherichia coli, 125 µg/mL (≈ 353 µM); against Salmonella typhi, 31.5 µg/mL (≈ 88.9 µM); in the assay with Candida albicans, 62.5 µg/mL (≈ 176 µM).
